# Assay outcomes deposited in PubChem by several laboratories.
# T cell HTS = modulators of CD8 T cell-vesicle binding, primary screen, mouse 2C CD8+ T cells, flow cytometry; 2C CD8+ T cell-vesicle binding; hits give low values; response (vesicle binding), % at 7 µM; 0.068% of 330,000 active;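 active means response, share of CD8 T cells binding vesicles, and their 90th percentile fluorescence all below set limits, cut at about 80% in these data, passing the limit was not always enough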;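 further: values below 100% mean blocked vesicle binding to the CD8+ T cells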
#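 material = purified 2C TCR transgenic mouse naive CD8+ T cells | controls = Unloaded micro-vesicles (low), QL9 vesicles with 0.7% DMSO (high) | detection = cytometric PE anti-B7-1 and Alexa647 anti-CD8 signals after 1% paraformaldehyde fixation | incubation = binding step 1.5 h, 37 °C, antibody labelling 20 min, ice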
# GPR7 antagonist = GPR7 receptor antagonists, primary screen, cell-based, fluorescence, single concentration; 1.1% of 290,000 active; GPR7-expressing cells, fluorescence antagonist assay; inhibition, % at 4.4 µM; in the data active means inhibition above about 16%, passing the limit was not always enough;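 further: cells stimulated with the agonist NPW; 0% = agonist with vehicle and 100% = vehicle without agonist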
# CHT block = inhibitors of human choline transporter CHT; High affinity choline transporter 1 (Homo sapiens), Q9GZV3; CHT-expressing cells, membrane potential dye, choline response; hits give low values; B-score at 10 µM; 0.86% of 310,000 active; AID 488975, 2010;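 active means B-score over 3 SD under the library average, and starting fluorescence ratio not unusually high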;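 further: choline stimulus applied at its EC90 after an EC20 pre-addition; B-score computed on integrated fluorescence ratio after choline addition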
# Target sequence (Q9GZV3 whole entry, looked up): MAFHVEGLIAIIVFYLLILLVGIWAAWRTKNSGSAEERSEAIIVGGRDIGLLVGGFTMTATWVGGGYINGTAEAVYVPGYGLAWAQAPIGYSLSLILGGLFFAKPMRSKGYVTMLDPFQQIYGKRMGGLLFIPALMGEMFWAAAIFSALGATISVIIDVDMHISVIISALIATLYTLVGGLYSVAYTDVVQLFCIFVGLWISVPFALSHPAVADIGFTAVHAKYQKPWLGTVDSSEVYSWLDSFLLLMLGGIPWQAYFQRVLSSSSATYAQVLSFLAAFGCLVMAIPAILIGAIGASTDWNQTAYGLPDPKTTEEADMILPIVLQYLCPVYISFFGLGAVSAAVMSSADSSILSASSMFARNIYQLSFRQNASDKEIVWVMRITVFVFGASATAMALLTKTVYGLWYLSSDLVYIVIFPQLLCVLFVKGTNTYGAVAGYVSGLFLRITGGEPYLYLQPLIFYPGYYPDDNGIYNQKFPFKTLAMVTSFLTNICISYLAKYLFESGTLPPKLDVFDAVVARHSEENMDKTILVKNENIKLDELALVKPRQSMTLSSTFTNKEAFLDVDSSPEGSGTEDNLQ
# CHT PAM = CHT positive allosteric modulators, primary screen, cell-based, membrane potential dye, choline EC20 | High affinity choline transporter 1 (Homo sapiens), Q9GZV3 | B-score at 10 µM | AID 488977, 2010 | 0.49% of 310,000 active | CHT-expressing cells; hits give high values; LV-AA mutant CHT in HEK293 cells;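 active means initial fluorescence not abnormally high and integrated response B-score, plate-corrected, over 3 SD above library mean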
# pCIP destab = p/CIP-EGFP fusion destabilizers, primary screen, fluorescence, F442A cells; Q05BA5; 16 h; decrease of EGFP signal, % at 10 µM; 0.01% of 290,000 active; AID 1984, 2009;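 active means EGFP signal decrease of at least 30% at 10 µM or well 3 SD below plate mean, unless failing retest; inactive means the rest, including hits failing retest or dose response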
# DSG3 Ab inh = inhibitors of pemphigus antibody binding to DSG3, primary screen, biochemical, bead-based, flow cytometry, scFv-GFP | Desmoglein-3 (Homo sapiens), P32926 | 0.48% of 310,000 active | binding (percent of control), % at 10 µM | DSG3-coupled beads, scFv-anti-DSG3-GFP binding; hits give low values;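 active means binding more than 3 SD below its plate's average and above zero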;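 further: hits lower antibody fragment binding to DSG3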
# Numbers without * were called inactive; i = inactive; / = no result given. Rows were chosen to be rich in hits. Some 2.3% of all compounds tested hit in one or more screens of this group.
SMILES,T cell HTS,GPR7 antagonist,CHT block,CHT PAM,pCIP destab,DSG3 Ab inh
S=C(c1cn(CCOc2ccccc2)c2ccccc12)N1CCCC1,198,14,i,i,-6,/
CC(OC(=O)c1cc2sccc2n1C)C(=O)NCc1cccs1 (centres undefined),/,-3,i,i,0,97
O=C(Nc1ccccc1Cl)Oc1ccc(Cl)cc1Cl,27*,-5,i,i,-1,92
CC(C)(C)C(=O)NC(=S)NNC(=O)c1ccc(-c2ccccc2)cc1,52,103*,i,i,-20,100
O=C(NCCC1=CCCCC1)C(=O)NCc1ccncc1,190,-3,i,i,-9,52*
Nc1scn[n+]1Cc1cccc2cccnc12,512,1,i,i,-4,129
COc1ccccc1-c1nc(C(=O)NCC2CCCO2)cc2c1[nH]c1ccccc12 (centres undefined),146,9,i,i,8,77*
CCC1([N+](=O)[O-])COC(c2ccc(Cl)cc2)OC1 (centres undefined),/,/,/,/,/,105
NC(=NC(=O)c1ccc(Cl)cc1)N1N=CCC1c1ccccc1 (centres undefined),113,-6,i,i,1,-11*
Cc1ccc(-c2csc3ncnc(N4CCN(Cc5ccccc5)CC4)c23)cc1,369,11,i,i,1,120
O=C1C=CC(=O)c2c(O)c(CO)c(CO)c(O)c21,/,/,/,/,/,25*
O=C(c1cccc(Cl)c1)N1CCN(Cc2ccncc2)CC1,/,1,/,/,29*,108
CCOCCCn1c(=S)[nH]c2cc(C(=O)NC3CCCCC3C)ccc2c1=O (centres undefined),139,12,i,i,-3,/
COC(=O)c1ccc(C2C(Oc3ccc(OC)cc3)C(=O)N2CCc2ccc(OC)c(OC)c2)cc1 (centres undefined),315,-3,i,i,-6,72*
COc1ccc(CN2CCN(C(=O)CCC(=O)c3ccc(C)s3)CC2)cc1OC,32,/,/,/,/,99
COC(=O)c1ccccc1NC(=O)CSc1nc(O)cc(=O)n1C1CCCC1,263,-2,i,i,-1,102
Cc1cc(O)c(-c2cc(C(=O)Nc3ccc(S(=O)(=O)N4CCOCC4)cc3)[nH]n2)cc1C,353,-1,i,i,-20,97
O=c1c2cc(F)ccc2sn1-c1ccc(F)cc1,298,/,/,/,/,49*
COc1cccc(Cn2nnc(C(=O)Nc3cc(C)ccc3OC)c2N)c1,196,2,i,i,-32,-1.1*
CCCc1c(C(=O)N/N=C(\C)c2ccc(CC(C)C)cc2)nnn1-c1nonc1N,/,/,/,/,/,106
COc1cc(C=CC(=O)N2CCN(CC(=O)N3CCCC3)CC2)cc(OC)c1OC,/,/,/,/,/,101
CN1CCN(S(=O)(=O)c2cccc(C(=O)N(c3ccccn3)C3CCCCC3)c2)CC1,300,-7,i,i,2,105
COC(=O)c1ccc(N2CCN(C)CC2)c(NC(=O)c2ccc(Br)o2)c1,255,-10,-5.3*,i,4,105
CCOC(=O)C1CCCN1C(=O)C1(NC(C)=O)CCCC1 (centres undefined),/,/,/,/,/,126
CCOc1ccc(CC(=O)NNC(=S)NCCc2ccccc2)cc1,358,-5,i,i,1,66*
Cc1c(CCOC(=O)c2ccccc2)sc[n+]1CC(=O)c1ccc(Br)cc1,238,20*,i,i,-11,114
Nc1ccc2c(c1)[nH]c(=O)c1cc(N)ccc12,/,/,/,/,/,75*
CCCCN(C(=O)c1cccc(S(=O)(=O)N(CC)c2ccccc2)c1)c1c(N)n(CC(C)C)c(=O)[nH]c1=O,/,/,/,/,/,100
